Source: ChEMBL document CHEMBL4004831, “Naphthalene diimide-polyamine hybrids as antiproliferative agents: Focus on the architecture of the polyamine chains” (Eur J Med Chem, 2017)

What was measured:
ACHN = assay: Growth inhibition of human ACHN cells incubated for 48 hrs by sulforhodamine B assay; assay type: functional
HCT-116 = assay: Growth inhibition of human HCT116 cells incubated for 48 hrs by sulforhodamine B assay; assay type: functional; conditions: HCT-116, 48 h
K562 = assay: Growth inhibition of human K562 cells incubated for 48 hrs by sulforhodamine B assay; assay type: functional; conditions: K562, 48 h
SF-268 = assay: Growth inhibition of human SF268 cells incubated for 48 hrs by sulforhodamine B assay; assay type: functional; conditions: SF-268, 48 h
BT-549 = assay: Growth inhibition of human BT549 cells incubated for 48 hrs by sulforhodamine B assay; assay type: functional; conditions: BT-549, 48 h
MDA-MB-435 = assay: Growth inhibition of human MDA-MB-435 cells incubated for 48 hrs by sulforhodamine B assay; assay type: functional; conditions: MDA-MB-435, 48 h
MDA-MB-231 = assay: Growth inhibition of human MDA-MB-231 cells incubated for 48 hrs by sulforhodamine B assay; assay type: functional; conditions: MDA-MB-231, 48 h
OVCAR-3 = assay: Growth inhibition of human OVCAR3 cells incubated for 48 hrs by sulforhodamine B assay; assay type: functional; conditions: OVCAR-3, 48 h
SN12C = assay: Growth inhibition of human SN12C cells incubated for 48 hrs by sulforhodamine B assay; assay type: functional
SK-MEL-5 = assay: Growth inhibition of human SK-MEL-5 cells incubated for 48 hrs by sulforhodamine B assay; assay type: functional; conditions: SK-MEL-5, 48 h
HCT-15 = assay: Growth inhibition of human HCT15 cells incubated for 48 hrs by sulforhodamine B assay; assay type: functional; conditions: HCT-15, 48 h
LOX IMVI = assay: Growth inhibition of human LOXIMVI cells incubated for 48 hrs by sulforhodamine B assay; assay type: functional
CCRF-CEM = assay: Growth inhibition of human CCRF-CEM cells incubated for 48 hrs by sulforhodamine B assay; assay type: functional
SK-MEL-2 = assay: Growth inhibition of human SK-MEL-2 cells incubated for 48 hrs by sulforhodamine B assay; assay type: functional; conditions: SK-MEL-2, 48 h
PC-3 = assay: Growth inhibition of human PC3 cells incubated for 48 hrs by sulforhodamine B assay; assay type: functional; conditions: PC-3, 48 h
NCI/ADR-RES = assay: Growth inhibition of human NCI-ADR-RES cells incubated for 48 hrs by sulforhodamine B assay; assay type: functional
TK-10 = assay: Growth inhibition of human TK10 cells incubated for 48 hrs by sulforhodamine B assay; assay type: functional; conditions: TK-10, 48 h
OVCAR-4 = assay: Growth inhibition of human OVCAR4 cells incubated for 48 hrs by sulforhodamine B assay; assay type: functional; conditions: OVCAR-4, 48 h
HL-60 = assay: Growth inhibition of human HL60 cells incubated for 48 hrs by sulforhodamine B assay; assay type: functional; conditions: HL-60, 48 h
NCI-H226 = assay: Growth inhibition of human NCI-H226 cells incubated for 48 hrs by sulforhodamine B assay; assay type: functional; conditions: NCI-H226, 48 h
[1] = Stabilization of 5'Dabcyl/3'FAM labeled duplex DNA (unknown origin) assessed as increase in melting temperature at 2.5 uM pretreated for 5 mins at 30 degreeC followed by 5 mins incubation at 95 degreeC by fluorescence assay
How it was run: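 FRET melting in LiP buffer (10 mM LiOH, 50 mM KCl, pH 7.0 with H3PO4), ex 488 nm, em 520 nm. Samples were held 5 min at 30 °C, heated at 1 °C/min to 95 °C, held 5 min, then re-annealed. Tm came from first derivatives; ΔTm = shift with ligand at 2.5; at least three runs.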

RPMI-8226 = assay: Growth inhibition of human RPMI8226 cells incubated for 48 hrs by sulforhodamine B assay; assay type: functional; conditions: RPMI-8226, 48 h
SW-620 = assay: Growth inhibition of human SW620 cells incubated for 48 hrs by sulforhodamine B assay; assay type: functional; conditions: SW-620, 48 h
OVCAR-5 = assay: Growth inhibition of human OVCAR5 cells incubated for 48 hrs by sulforhodamine B assay; assay type: functional; conditions: OVCAR-5, 48 h
KM12 = assay: Growth inhibition of human KM12 cells incubated for 48 hrs by sulforhodamine B assay; assay type: functional; conditions: KM12, 48 h
HOP-62 = assay: Growth inhibition of human HOP62 cells incubated for 48 hrs by sulforhodamine B assay; assay type: functional; conditions: HOP-62, 48 h
Malme-3M = assay: Growth inhibition of human MALME-3M cells incubated for 48 hrs by sulforhodamine B assay; assay type: functional
SK-OV-3 = assay: Growth inhibition of human SKOV3 cells incubated for 48 hrs by sulforhodamine B assay; assay type: functional; conditions: SK-OV-3, 48 h
786-0 = assay: Growth inhibition of human 786-0 cells incubated for 48 hrs by sulforhodamine B assay; assay type: functional; conditions: 786-0, 48 h
SNB-75 = assay: Growth inhibition of human SNB75 cells incubated for 48 hrs by sulforhodamine B assay; assay type: functional; conditions: SNB-75, 48 h
UO-31 = assay: Growth inhibition of human UO31 cells incubated for 48 hrs by sulforhodamine B assay; assay type: functional; conditions: UO-31, 48 h
NCI-H460 = assay: Growth inhibition of human NCI-H460 cells incubated for 48 hrs by sulforhodamine B assay; assay type: functional; conditions: NCI-H460, 48 h
A549 = assay: Growth inhibition of human A549/ATCC cells incubated for 48 hrs by sulforhodamine B assay; assay type: functional; conditions: A549, 48 h
HT-29 = assay: Growth inhibition of human HT-29 cells incubated for 48 hrs by sulforhodamine B assay; assay type: functional; conditions: HT-29, 48 h
SR = assay: Growth inhibition of human SR cells incubated for 48 hrs by sulforhodamine B assay; assay type: functional
M14 = assay: Growth inhibition of human M14 cells incubated for 48 hrs by sulforhodamine B assay; assay type: functional; conditions: M14, 48 h
NCI-H522 = assay: Growth inhibition of human NCI-H522 cells incubated for 48 hrs by sulforhodamine B assay; assay type: functional; conditions: NCI-H522, 48 h
UACC-62 = assay: Growth inhibition of human UACC62 cells incubated for 48 hrs by sulforhodamine B assay; assay type: functional; conditions: UACC-62, 48 h
IGROV-1 = assay: Growth inhibition of human IGROV1 cells incubated for 48 hrs by sulforhodamine B assay; assay type: functional; conditions: IGROV-1, 48 h
Hs-578T = assay: Growth inhibition of human Hs 578T cells incubated for 48 hrs by sulforhodamine B assay; assay type: functional
SNB-19 = assay: Growth inhibition of human SNB19 cells incubated for 48 hrs by sulforhodamine B assay; assay type: functional; conditions: SNB-19, 48 h
CAKI-1 = assay: Growth inhibition of human Caki1 cells incubated for 48 hrs by sulforhodamine B assay; assay type: functional; conditions: CAKI-1, 48 h
MDA-MB-468 = assay: Growth inhibition of human MDA-MB-468 cells incubated for 48 hrs by sulforhodamine B assay; assay type: functional; conditions: MDA-MB-468, 48 h
SK-MEL-28 = assay: Growth inhibition of human SK-MEL-28 cells incubated for 48 hrs by sulforhodamine B assay; assay type: functional; conditions: SK-MEL-28, 48 h
EKVX = assay: Growth inhibition of human EKVX cells incubated for 48 hrs by sulforhodamine B assay; assay type: functional

COc1ccccc1CNCCCN1C(=O)c2ccc3c4c(ccc(c24)C1=O)C(=O)N(CCCOCCCCOCCCN)C3=O
GI50 (ACHN): 1110 nM | GI50 (HCT-116): 344 nM | GI50 (K562): 494 nM | GI50 (SF-268): 1430 nM | GI50 (BT-549): 1950 nM | GI50 (MDA-MB-435): 200 nM | GI50 (MDA-MB-231): 1220 nM | GI50 (OVCAR-3): 593 nM | GI50 (SN12C): 918 nM | GI50 (SK-MEL-5): 288 nM | GI50 (HCT-15): 550 nM | GI50 (LOX IMVI): 760 nM | GI50 (CCRF-CEM): 550 nM | GI50 (SK-MEL-2): 1830 nM | GI50 (PC-3): 1440 nM | GI50 (NCI/ADR-RES): 1470 nM | GI50 (TK-10): 1970 nM | GI50 (OVCAR-4): 197 nM | GI50 (HL-60): 810 nM | GI50 (NCI-H226): 1560 nM | ΔTm [1]: 1.5 °C | GI50 (RPMI-8226): 1720 nM | GI50 (SW-620): 357 nM | GI50 (OVCAR-5): 1890 nM | GI50 (KM12): 1270 nM | GI50 (HOP-62): 2660 nM | GI50 (Malme-3M): 248 nM | GI50 (SK-OV-3): 2360 nM | GI50 (786-0): 1530 nM | GI50 (SNB-75): 1790 nM | GI50 (UO-31): 1550 nM | GI50 (NCI-H460): 657 nM | GI50 (A549): 1220 nM | GI50 (HT-29): 402 nM | GI50 (SR): 346 nM | GI50 (M14): 1090 nM | GI50 (NCI-H522): 919 nM | GI50 (UACC-62): 742 nM | GI50 (IGROV-1): 1260 nM | GI50 (Hs-578T): 2020 nM | GI50 (SNB-19): 1530 nM | GI50 (CAKI-1): 1830 nM | GI50 (MDA-MB-468): 289 nM | GI50 (SK-MEL-28): 1590 nM | GI50 (EKVX): 1180 nM

COc1ccccc1CNCCCN1C(=O)c2ccc3c4c(ccc(c24)C1=O)C(=O)N(CCCNCCCCN)C3=O
GI50 (ACHN): 535 nM | GI50 (HCT-116): 185 nM | GI50 (K562): 281 nM | GI50 (SF-268): 268 nM | GI50 (BT-549): 1180 nM | GI50 (MDA-MB-435): 184 nM | GI50 (MDA-MB-231): 204 nM | GI50 (OVCAR-3): 293 nM | GI50 (SN12C): 280 nM | GI50 (SK-MEL-5): 153 nM | GI50 (HCT-15): 165 nM | GI50 (LOX IMVI): 188 nM | GI50 (CCRF-CEM): 275 nM | GI50 (SK-MEL-2): 223 nM | GI50 (PC-3): 230 nM | GI50 (NCI/ADR-RES): 366 nM | GI50 (OVCAR-4): 155 nM | GI50 (HL-60): 216 nM | GI50 (NCI-H226): 808 nM | ΔTm [1]: 12.2 °C | GI50 (RPMI-8226): 394 nM | GI50 (SW-620): 155 nM | GI50 (OVCAR-5): 944 nM | GI50 (KM12): 324 nM | GI50 (HOP-62): 290 nM | GI50 (Malme-3M): 174 nM | GI50 (SK-OV-3): 290 nM | GI50 (786-0): 616 nM | GI50 (SNB-75): 304 nM | GI50 (UO-31): 1860 nM | GI50 (NCI-H460): 313 nM | GI50 (A549): 258 nM | GI50 (HT-29): 188 nM | GI50 (SR): 76 nM | GI50 (M14): 343 nM | GI50 (NCI-H522): 172 nM | GI50 (UACC-62): 175 nM | GI50 (IGROV-1): 179 nM | GI50 (Hs-578T): 1120 nM | GI50 (SNB-19): 292 nM | GI50 (CAKI-1): 198 nM | GI50 (MDA-MB-468): 85 nM | GI50 (SK-MEL-28): 313 nM | GI50 (EKVX): 866 nM

COc1ccccc1CNCCCN1C(=O)c2ccc3c4c(ccc(c24)C1=O)C(=O)N(CCCNCCNCCCN)C3=O
GI50 (ACHN): 4450 nM | GI50 (HCT-116): 717 nM | GI50 (K562): 324 nM | GI50 (SF-268): 2100 nM | GI50 (BT-549): 2580 nM | GI50 (MDA-MB-435): 2070 nM | GI50 (MDA-MB-231): 2090 nM | GI50 (OVCAR-3): 2160 nM | GI50 (SN12C): 2090 nM | GI50 (SK-MEL-5): 1570 nM | GI50 (HCT-15): 12200 nM | GI50 (LOX IMVI): 2100 nM | GI50 (CCRF-CEM): 317 nM | GI50 (SK-MEL-2): 2670 nM | GI50 (PC-3): 5910 nM | GI50 (NCI/ADR-RES): 23100 nM | GI50 (TK-10): 6650 nM | GI50 (OVCAR-4): 466 nM | GI50 (HL-60): 254 nM | GI50 (NCI-H226): 2990 nM | ΔTm [1]: 10.4 °C | GI50 (RPMI-8226): 10900 nM | GI50 (SW-620): 1740 nM | GI50 (OVCAR-5): 5240 nM | GI50 (KM12): 3250 nM | GI50 (HOP-62): 2460 nM | GI50 (Malme-3M): 1610 nM | GI50 (SK-OV-3): 4040 nM | GI50 (SNB-75): 3070 nM | GI50 (UO-31): 10800 nM | GI50 (NCI-H460): 2080 nM | GI50 (A549): 3010 nM | GI50 (HT-29): 2070 nM | GI50 (SR): 898 nM | GI50 (M14): 2070 nM | GI50 (NCI-H522): 1220 nM | GI50 (UACC-62): 1680 nM | GI50 (IGROV-1): 3690 nM | GI50 (Hs-578T): 5510 nM | GI50 (SNB-19): 2180 nM | GI50 (CAKI-1): 21700 nM | GI50 (MDA-MB-468): 456 nM | GI50 (SK-MEL-28): 3030 nM | GI50 (EKVX): 4170 nM
